Source: paper PMC5080318 (Cancer Chemotherapy and Pharmacology, 2016)
Where two headings read alike, the source gives them in different places. Marks after values point to notes of the source that are not given here.

Tests used:
[1] = system: solid tumors and hematological malignancies; conditions: cited from earlier work; for antitumor activity: phase I trials, solid tumors and hematological malignancies
[2] = system: patients with advanced solid tumors; test: phase I dose escalation: DLT and MTD; type: in vivo
[3] = phase I pharmacokinetics, plasma and urine; type: in vivo, human; conditions: for mean terminal half-life: range over doses
[4] = system: caspase-cleaved cytokeratin-18 (CK-18); test: plasma caspase-cleaved CK-18; type: in vivo, human; conditions: both schedules
In short: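 Plasma was drawn pre-dose and at 48, 72 and 120 h after the first two 24-h IV infusions in each schedule: Days 1 and 15 of a 4-week cycle, or Day 1 of a 3-week cycle. Further samples were taken pre-dose and at 120 h post-dose up to Cycle 6. Caspase-cleaved CK-18 was quantified by validated ELISA.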

advanced solid tumors = test: antitumor activity; type: in vivo, human
[5] = system: patients with advanced solid tumors; conditions: in vivo
[6] = system: phosphorylated histone H3 (pHH3); conditions: in vitro; cited from earlier work
tumor cell lines = conditions: 48 h following treatment; cited from earlier work
[7] = system: xenograft models of human non-small cell lung cancer, colon carcinoma, and pancreas carcinoma; conditions: cited from earlier work
[8] = system: HCT 116 colorectal cancer model; conditions: preclinical models; ref Boehringer Ingelheim; data on file; cited from earlier work
[9] = system: alpha-1-acid glycoprotein (AGP); conditions: preclinical; ref Boehringer Ingelheim, data on file; cited from earlier work
[10] = system: patients with advanced solid tumors; test: phase I safety: adverse events
[11] = system: acute myeloid leukemia (AML); conditions: cited from earlier work; for complete response rate / febrile neutropenia / stomatitis: randomized phase II trial, elderly patients with AML
[12] = system: patients with advanced solid tumors; conditions: cited from earlier work

SMILES: O=C(Nc1c[nH]nc1-c1nc2ccc(CN3CCOCC3)cc2[nH]1)NC1CC1 [AT9283]
- antitumor activity [1]: limited antitumor activity

SMILES: CC(C)NC(=O)[C@H]1CCC[C@H]1Nc1nc(Nc2ccc(C(=O)N(C)C3CCN(C)CC3)cc2)ncc1C(F)(F)F [BI 811283]
- Patients with DLT ([2]; schedule A, 5 mg, n 3, first cycle): 0
- Patients with DLT ([2]; schedule A, 10 mg, n 7, first cycle): 1
- Patients with DLT ([2]; schedule A, 13.5 mg, n 3, first cycle): 0
- Patients with DLT ([2]; schedule A, 18 mg, n 3, first cycle): 0
- Patients with DLT ([2]; schedule A, 24 mg, n 4, first cycle): 0
- Patients with DLT ([2]; schedule A, 32 mg, n 3, first cycle): 0
- Patients with DLT ([2]; schedule A, 43 mg, n 5, first cycle): 0
- Patients with DLT ([2]; schedule A, 58 mg, n 3, first cycle): 0
- Patients with DLT ([2]; schedule A, 78 mg, n 7, first cycle): 1
- Patients with DLT ([2]; schedule A, 105 mg, n 6, first cycle): 1
- Patients with DLT ([2]; schedule A, 125 mg (MTD), n 16 incl. expansion cohort, first cycle): 1
- Patients with DLT ([2]; schedule A, 140 mg, n 3, first cycle): 2
- maximum tolerated dose (MTD) ([2]; schedule A: 24-h infusion Days 1 and 15 of a 4-week cycle): 125 mg
- Patients with DLT ([2]; schedule B, 13.5 mg, n 3, first cycle): 0
- Patients with DLT ([2]; schedule B, 18 mg, n 3, first cycle): 0
- Patients with DLT ([2]; schedule B, 24 mg, n 3, first cycle): 0
- Patients with DLT ([2]; schedule B, 32 mg, n 4, first cycle): 0
- Patients with DLT ([2]; schedule B, 43 mg, n 3, first cycle): 0
- Patients with DLT ([2]; schedule B, 58 mg, n 3, first cycle): 0
- Patients with DLT ([2]; schedule B, 78 mg, n 3, first cycle): 0
- Patients with retrospectively identified potential DLT ([2]; schedule B, 105 mg, n 6): 2
- Patients with DLT ([2]; schedule B, 105 mg, n 6, first cycle): 1^c
- Patients with retrospectively identified potential DLT ([2]; schedule B, 125 mg, n 3): 1
- Patients with DLT ([2]; schedule B, 125 mg, n 3, first cycle): 0^c
- Patients with DLT ([2]; schedule B, 150 mg, n 3, first cycle): 0
- Patients with retrospectively identified potential DLT ([2]; schedule B, 180 mg, n 3): 1
- Patients with DLT ([2]; schedule B, 180 mg, n 3, first cycle): 0^c
- Patients with DLT ([2]; schedule B, 230 mg, second cohort n 3 (after 300 mg), first cycle): 0
- Patients with DLT ([2]; schedule B, 270 mg, n 5, first cycle): 2
- Patients with DLT ([2]; schedule B, 300 mg, n 3, first cycle): 2
- maximum tolerated dose (MTD) ([2]; schedule B: 24-h infusion Day 1 of a 3-week cycle): 230 mg
- exposure to total BI 811283 (bound and unbound) in patients with higher AGP plasma concentrations ([3]; human, in vivo): trend toward increased exposure
- time to maximum plasma concentration after start of infusion ([3]; human, in vivo, iv): 20 to 24 h
- Cmax and AUC0–∞ versus dose ([3]; in vivo): increased in a dose-dependent manner
- fraction excreted in urine ([3]; in vivo): 4 to 12 % of the administered dose
- time after end of infusion in which most of the compound was eliminated ([3]; in vivo): ≤ 6 h
- mean terminal half-life ([3]; schedule A): 11.4 to 30.5 h
- mean terminal half-life ([3]; schedule B): 10.1 to 27.0 h
- level of caspase-cleaved CK-18 in plasma after infusion [4]: no consistent trend
- best overall response SD, share of patients (advanced solid tumors; both treatment schedules): approximately 30%
- objective response (advanced solid tumors; either treatment schedule): No patients
- drug-related Alopecia, grade All [5]: 11 (17.5) n (%)
- drug-related Fatigue, grade ≥3 [5]: 1 (1.7) n (%)
- drug-related Nausea, grade ≥3 [5]: 1 (1.6) n (%)
- drug-related alopecia, patients [5]: 19.8%
- drug-related decreased appetite, patients [5]: 14.9%
- drug-related diarrhea, patients [5]: 16.5%
- drug-related fatigue, patients [5]: 31.4%
- drug-related leukopenia, patients [5]: 28.9%
- drug-related nausea, patients [5]: 24.0%
- drug-related neutropenia, patients [5]: 33.1%
- time of treatment until pHH3 was reduced [6]: ≤ 1 h
- polyploidy, share of cells (tumor cell lines): up to 80%
- pHH3 in xenograft models ([7]; marker of Aurora B kinase inhibition): decrease in pHH3
- effect on tumor growth in xenograft models ([7]; tumor regression in some cases): dose-dependent inhibition of tumor growth
- antitumor activity of weekly and 2-weekly 24-h continuous infusion [8]: similarly strong antitumor activity
- protein binding [9]: dependent on the plasma concentrations of alpha-1-acid glycoprotein (AGP)
- deaths considered related to the study treatment ([10]; 22 patients with fatal AEs): None
- drug-related Alopecia, grade All ([10]; Schedule B, Total (N = 58)): 12 (20.7) n (%)
- patients with SAEs regarded as drug related ([10]; all patients): Thirteen
- patients with fatal AEs ([10]; all patients, n = 22): 18.2%
- patients with serious AEs (SAEs) ([10]; all patients, n = 61): 50.4%
- drug-related SAE febrile neutropenia ([10]; all patients, most common drug-related SAE): seven
- patients with SAEs regarded as drug related ([10]; schedule A, n = 3): 4.8%
- patients with fatal AEs ([10]; schedule A, n = 10): 15.9%
- patients with serious AEs (SAEs) ([10]; schedule A, n = 33): 52.4%
- patients with SAEs regarded as drug related ([10]; schedule B, n = 10): 17.2%
- patients with fatal AEs ([10]; schedule B, n = 12): 20.7%
- patients with serious AEs (SAEs) ([10]; schedule B, n = 28): 48.3%

SMILES: Nc1ccn([C@@H]2O[C@H](CO)[C@@H](O)[C@@H]2O)c(=O)n1 [LDAC, cytosine arabinoside]
- complete response rate [11]: 11.5%
- febrile neutropenia [11]: 19%
- stomatitis [11]: 15%

SMILES: O=C(O)c1ccc(Nc2ncc3c(n2)-c2ccc(Cl)cc2C(c2c(F)cccc2F)=NC3)cc1 [MLN8054]
- dose-limiting toxicities [12]: DLTs of liver enzyme elevations were observed

SMILES: CC(=O)NCC(=O)N1[C@@H]2CC[C@H]1c1ccc(Nc3ncc(C(F)(F)F)c(NC4CCC4)n3)cc12 [PF-03814735]
- antitumor activity [1]: limited antitumor activity

SMILES: COc1cc(Nc2ncc3c(n2)-c2ccc(Cl)cc2C(c2c(F)cccc2OC)=NC3)ccc1C(=O)O [alisertib]
- clinical activity ([1]; phase II study, preliminary evidence): durable disease control in multiple cancer types

SMILES: CCN(CCCOc1ccc2c(Nc3cc(CC(=O)Nc4cccc(F)c4)n[nH]3)ncnc2c1)CCOP(=O)(O)O [barasertib]
- response rate ([11]; in combination with low-dose cytosine arabinoside (LDAC), AML): 45%
- hematological response rate ([11]; monotherapy, phase I/II trials, AML): 19–25%
- complete response rate [11]: 35.4%
- febrile neutropenia [11]: 67%
- stomatitis [11]: 71%
- clinical activity ([1]; advanced solid tumors): limited activity in solid tumors

SMILES: CO[C@@H](C(=O)N1Cc2n[nH]c(NC(=O)c3ccc(N4CCN(C)CC4)cc3)c2C1)c1ccccc1 [danusertib]
- clinical activity ([1]; advanced hematological malignancies): promising clinical activity
- clinical activity ([1]; phase I/II studies in advanced solid tumors): limited activity
